From ChEMBL document CHEMBL1125283, “Improvement in potency of an oxytocin antagonist after systematic substitutions with L-tryptophan” (J Med Chem, 1991) come the findings set out here.

For test [1], the species on record is Rattus norvegicus. In words: Compound was evaluated for the competitive antagonism to Arginine vasopressin (AVP) in rat antidiuretic assay. As to conditions: Urine, read-out: pA2 (converted). The format is functional, organism-based. A digest of the protocol:
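Water-loaded rats under ethanol anesthesia; antidiuretic response to AVP standard. In vivo pA2 estimated by dividing the effective dose (molar level of antagonist halving the agonist response) by an estimated distribution volume of 67 mL/kg.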

Test [2] is filed under the species Rattus norvegicus. Nature of the test: Competitive antagonist activity on oxytocin contractile action in isolated rat uterus. Format: functional. Conditions: read-out: pA2 (converted). Summed up: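 Uteri isolated from rats in natural estrus, bathed in Van Dyke-Hastings solution with 0.5 mM Mg2+. Isometric contractions to OT doses recorded by force-displacement transducer; response quantified as integrated area under peaks. Synthetic OT (450 units/mg) standard. pA2 by Schild method from at least four separate assays; mixed agonist/antagonist potencies approximated.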

Numbered stars: 1 amine (or outer) side, 2 acyl side, 3 side chain; on linkers, the order of the positions; unused ones are H or OH. Bridge positions count the residues as written; N and C are the ends. Square brackets hold non-standard residues; d marks the D form. Peptide text beside a SMILES is read from it. X1 = O=C(CC1(S[*:2])CCCCC1)[*:1]

Take `CC[C@H](C)[C@@H]1NC(=O)[C@@H](Cc2c[nH]c3ccccc23)NC(=O)CC2(CCCCC2)SSC[C@@H](C(=O)N2CCC[C@H]2C(=O)N[C@@H](CCCN=C(N)N)C(=O)N[C@@H](Cc2c[nH]c3ccccc23)C(N)=O)NC(=O)[C@H](CC(N)=O)NC(=O)[C@H](CCC(N)=O)NC1=O`: the Kb in the test listed under Rattus norvegicus [1] is above 1 µM; in the test filed under Rattus norvegicus [2] it was 0.00933 µM.

On to `CC[C@H](C)[C@@H]1NC(=O)[C@@H](Cc2c[nH]c3ccccc23)NC(=O)CC2(CCCCC2)SSC[C@@H](C(=O)N2CCC[C@H]2C(=O)N[C@@H](Cc2c[nH]c3ccccc23)C(=O)NCC(N)=O)NC(=O)[C@H](CC(N)=O)NC(=O)[C@H](CCC(N)=O)NC1=O`, for which the results for the Kb in the test listed under Rattus norvegicus [1] and in the test filed under Rattus norvegicus [2] were above 1 µM and 0.00603 µM, respectively.

`CC[C@H](C)[C@H](NC(=O)[C@@H](Cc1c[nH]c2ccccc12)NC(=O)CC12CC3CC(CC(C3)C1)C2)C(=O)N[C@@H](CCC(N)=O)C(=O)N[C@@H](CC(N)=O)C(=O)N[C@H](C(=O)N1CCC[C@H]1C(=O)N[C@@H](CCCN=C(N)N)C(=O)NCC(N)=O)C(C)C`: the Kb in the test listed under Rattus norvegicus [2] was 4.27 µM.

Take `CC[C@H](C)[C@@H]1NC(=O)[C@@H](Cc2c[nH]c3ccccc23)NC(=O)CC2(CCCCC2)SSC[C@@H](C(=O)N2CCC[C@H]2C(=O)N[C@@H](CCCN=C(N)N)C(=O)N[C@@H](Cc2cn(C=O)c3ccccc23)C(N)=O)NC(=O)[C@H](CC(N)=O)NC(=O)[C@H](CCC(N)=O)NC1=O`: the Kb in the test listed under Rattus norvegicus [2] is 0.0214 µM.

`CC[C@H](C)[C@H](NC(=O)[C@@H](Cc1c[nH]c2ccccc12)NC(=O)CC12CC3CC(CC(C3)C1)C2)C(=O)N[C@@H](CCC(N)=O)C(=O)N[C@@H](CC(N)=O)C(=O)N[C@@H](Cc1c[nH]c2ccccc12)C(=O)N1CCC[C@H]1C(=O)N[C@@H](CCCN=C(N)N)C(=O)NCC(N)=O`: the Kb in the test listed under Rattus norvegicus [2] is 0.302 µM.

For the molecule `CC[C@H](C)[C@@H]1NC(=O)[C@@H](Cc2c[nH]c3ccccc23)NC(=O)CC2(CCCCC2)SSC[C@@H](C(=O)N2c3ccccc3C[C@H]2C(=O)N[C@@H](CCCN=C(N)N)C(=O)NCC(N)=O)NC(=O)[C@H](CC(N)=O)NC(=O)[C@H](CCC(N)=O)NC1=O`, in the test listed under Rattus norvegicus [2], the Kb was 0.012 µM.

In the case of `CC[C@H](C)[C@@H]1NC(=O)[C@@H](Cc2c[nH]c3ccccc23)NC(=O)CC2(CCCCC2)SSC[C@@H](C(=O)N[C@@H](Cc2c[nH]c3ccccc23)C(=O)N[C@@H](CCCN=C(N)N)C(=O)NCC(N)=O)NC(=O)[C@H](CC(N)=O)NC(=O)[C@H](CCC(N)=O)NC1=O`, the Kb in the test filed under Rattus norvegicus [1] was above 1.58 µM; in the test listed under Rattus norvegicus [2], 0.00871 µM.

For the molecule `CC[C@H](C)[C@H](NC(=O)[C@@H](Cc1c[nH]c2ccccc12)NC(=O)[C@H](Cc1c[nH]c2ccccc12)NC(C)=O)C(=O)N[C@@H](CCC(N)=O)C(=O)N[C@@H](CC(N)=O)C(=O)N[C@H](C(=O)N1CCC[C@H]1C(=O)N[C@@H](CCCN=C(N)N)C(=O)NCC(N)=O)C(C)C`, the Kb in the test filed under Rattus norvegicus [2] is 3.72 µM.

Take `CC[C@H](C)[C@@H]1NC(=O)[C@H](Cc2c[nH]c3ccccc23)NC(=O)CC2(CCCCC2)SSC[C@@H](C(=O)N2CCC[C@H]2C(=O)N[C@@H](CCCN=C(N)N)C(=O)NCC(N)=O)NC(=O)[C@H](CC(N)=O)NC(=O)[C@H](CCC(N)=O)NC1=O` (WIQNCPRG-NH2; linker N-5 via X1): the Kb in the test listed under Rattus norvegicus [2] is 0.316 µM.

Turning to `CC[C@H](C)[C@@H]1NC(=O)[C@@H](Cc2c[nH]c3ccccc23)NC(=O)CC2(CCCCC2)SSC[C@@H](C(=O)N2CCC[C@H]2C(=O)N[C@@H](CCCN=C(N)N)C(=O)NCC(N)=O)NC(=O)[C@H](CC(N)=O)NC(=O)[C@H](CCC(N)=O)NC1=O` ([dW]IQNCPRG-NH2; linker N-5 via X1), the Kb in the test listed under Rattus norvegicus [1] was above 1.26 µM.
